# Measurements gathered from unrelated publications.
# Organism: Trypanosoma cruzi
# Effect on: parasite growth
SMILES,technique,cell line,strain,time,setting,IC50 [µM]
Cc1cc(NC(=O)Nc2ccc3c(c2)OC(F)(F)O3)cc(C(F)(F)F)n1,,,TULAHUEN,,"intracellular, amastigote",1.1
O=C(N[C@@H](Cc1ccccc1)C(=O)c1ncc(-c2ccccc2)s1)[C@H](Cc1ccccc1)NC(=O)N1CCOCC1,,,TULAHUEN,,"intracellular, amastigote",19.8
c1ccc2c(N3CCCCC3)nc(-c3cnccn3)nc2c1,imaging,U2OS,,,"intracellular, amastigote",18.6
C=C1CC[C@H]2C(C)=CC[C@H]3C(=C)C(=O)O[C@@H]3[C@@H]12,,,,72 h,epimastigote,1.9
O=C(Cn1ccnc1[N+](=O)[O-])NCc1ccccc1,,L929,TULAHUEN,7 days,"intracellular, amastigote",3.84
Cn1ccnc1-c1nc(N2CCCCC2)c2ccccc2n1,imaging,U2OS,,,"intracellular, amastigote",3.89
"C[Si](C)(C)c1cc(C(=O)[C@H](Cc2ccccc2)NC(=O)[C@H](Cc2ccccc2)NC(=O)N2CCOCC2)no1 (single isomer, unassigned)",,,TULAHUEN,,"intracellular, amastigote",> 64
COc1ccc(Nc2nc(-c3ccc(C)cc3)nc3ccccc23)cc1,imaging,U2OS,,,"intracellular, amastigote",3.09
O=C(N[C@@H](Cc1ccccc1)C(=O)c1noc(-c2ccccc2)n1)[C@H](Cc1ccccc1)NC(=O)N1CCOCC1,,,TULAHUEN,,"intracellular, amastigote",27.7
O=C(Nc1ccnc(C(F)(F)F)c1)Nc1cccc2c1OC(F)(F)O2,,,TULAHUEN,,"intracellular, amastigote",2.9
COc1ccc(Nc2nc(-c3cccnc3)nc3ccccc23)cc1,imaging,U2OS,,,"intracellular, amastigote",6.33
O=C(N[C@@H](Cc1ccccc1)C(=O)c1ncc(-c2ccccc2)o1)[C@H](Cc1ccccc1)NC(=O)N1CCOCC1,,,TULAHUEN,,"intracellular, amastigote",29.1
c1ccc(C2CCN(c3nc(-c4cnn5c4CCCC5)nc4ccccc34)C2)nc1 (stereo not shown),imaging,U2OS,,,"intracellular, amastigote",4.31
O=C(N[C@@H](Cc1ccccc1)C(=O)c1nc2ccccc2o1)[C@H](Cc1ccccc1)NC(=O)N1CCOCC1,,,TULAHUEN,,"intracellular, amastigote",31.5
O=C(Cn1ccnc1[N+](=O)[O-])NCc1ccccc1,,NIH3T3,TULAHUEN,96 h,"intracellular, amastigote",1.12
C=C1CC[C@@H](O)[C@]2(C)CC[C@H]3C(=C)C(=O)O[C@@H]3[C@@H]12,,,,72 h,epimastigote,> 50
